Measured values from ChEMBL document CHEMBL4411275, “Design, synthesis and biological evaluation of quinoline-indole derivatives as anti-tubulin agents targeting the colchicine binding site” (Eur J Med Chem, 2019).
pIC50: −log10 of the molar value.

Tests used:
K562 = test: Antiproliferative activity against human K562 cells after 72 hrs by MTT assay; type: functional, cell-based; conditions: K562, 72 h
How it was run: (§1)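 Cells preincubated 24 h at 37 °C, 5% CO₂. Compounds added at several concentrations in medium with 0.1% DMSO for 72 h. MTT (5 mg/mL in PBS) then added for 4 h, and optical density read at 490 nm. IC50 taken from dose-response curves; mean ± SD of at least three independent experiments.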

H22 (Mus musculus) [1] = test: Antitumor activity against mouse H22 cells xenografted in ICR mouse assessed as reduction in tumor weight at 20 mg/kg/day, iv for 21 days relative to control; design: scale not given: the % may be the effect or the level left
[2] = Toxicity in ICR mouse xenografted with […] cells assessed as body weight loss at 6 mg/kg, iv administered every 2 days for 21 days; type: organism-based; conditions: in vivo
How it was run: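 Five-week-old male ICR mice inoculated subcutaneously in the right flank with 1×10^6 H22 cells. Randomised after one day into groups of eight. Dosed intravenously every 2 days for three weeks. Tumour volume and body weight recorded every 2 days. Tumours then excised and weighed; inhibition (%) = (1 − mean treated tumour weight / mean control tumour weight) × 100.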

A549 = test: Antiproliferative activity against human A549 cells after 72 hrs by MTT assay; type: functional, cell-based; conditions: A549, 72 h; how it was run: as §1
[3] = Drug resistance index, ratio of IC50 for taxol-resistant human HCT8/T cells to IC50 for human HCT8 cells; type: functional
How it was run: (§2)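 Resistant and parental sensitive lines exposed to a range of compound concentrations in medium with 0.1% DMSO for 72 h at 37 °C, 5% CO2, after 24 h pre-culture. MTT added for 4 h, absorbance read at 490 nm. IC50 from dose-response curves, at least three independent experiments. DRI = IC50 resistant / IC50 parental.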

[4] = Drug resistance index, ratio of IC50 for taxol-resistant human A549/TR cells to IC50 for human A549 cells; type: functional; how it was run: as §2
H22 (Mus musculus) [5] = test: Antitumor activity against mouse H22 cells xenografted in ICR mouse assessed as reduction in tumor weight at 6 mg/kg, iv administered every 2 days for 21 days relative to control; design: scale not given: the % may be the effect or the level left
HCT-8 = test: Antiproliferative activity against human HCT8 cells after 72 hrs by MTT assay; type: functional, cell-based; conditions: HCT-8, 72 h; how it was run: as §1
A549/TR = test: Antiproliferative activity against human taxol-resistant A549/TR cells after 72 hrs by MTT assay; type: functional, cell-based; how it was run: as §1
[6] = Antiproliferative activity against human taxol-resistant HCT8/T cells after 72 hrs by MTT assay; type: functional; conditions: HCT-8, 72 h; how it was run: as §1
L02 = test: Antiproliferative activity against human LO2 cells after 72 hrs by MTT assay; type: cell-based; conditions: L02, 72 h; how it was run: as §1
KB = test: Antiproliferative activity against human KB cells after 72 hrs by MTT assay; type: functional, cell-based; how it was run: as §1
HepG2 = test: Antiproliferative activity against human HepG2 cells after 72 hrs by MTT assay; type: functional, cell-based; conditions: HepG2, 72 h; how it was run: as §1
MDA-MB-231 = test: Antiproliferative activity against human MDA-MB-231 cells after 72 hrs by MTT assay; type: functional, cell-based; conditions: MDA-MB-231, 72 h; how it was run: as §1
H22 (Mus musculus) [7] = test: Antiproliferative activity against mouse H22 cells after 72 hrs by MTT assay; conditions: H22, 72 h
Tubulin (Sus scrofa) [8] = target: T1, Tubulin (Sus scrofa) (UniProt P02554+P02550); test: Inhibition of [3H]-colchicine binding to biotinylated porcine tubulin at 1 uM after 2 hrs by SPA relative to control; type: protein assay
T1 sequence (P02550 whole entry, looked up): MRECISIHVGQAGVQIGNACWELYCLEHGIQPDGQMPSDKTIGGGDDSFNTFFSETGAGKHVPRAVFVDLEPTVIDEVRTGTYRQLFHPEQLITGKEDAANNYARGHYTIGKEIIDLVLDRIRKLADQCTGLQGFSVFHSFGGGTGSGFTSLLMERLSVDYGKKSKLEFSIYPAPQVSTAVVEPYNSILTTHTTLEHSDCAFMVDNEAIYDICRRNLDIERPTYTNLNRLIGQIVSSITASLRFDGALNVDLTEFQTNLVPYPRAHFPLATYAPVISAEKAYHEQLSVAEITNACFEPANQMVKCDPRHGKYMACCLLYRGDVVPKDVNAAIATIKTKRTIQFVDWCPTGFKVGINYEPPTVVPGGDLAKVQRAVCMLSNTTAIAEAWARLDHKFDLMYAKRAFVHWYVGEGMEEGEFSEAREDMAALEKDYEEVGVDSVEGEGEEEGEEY
T1 sequence (P02554 whole entry, looked up): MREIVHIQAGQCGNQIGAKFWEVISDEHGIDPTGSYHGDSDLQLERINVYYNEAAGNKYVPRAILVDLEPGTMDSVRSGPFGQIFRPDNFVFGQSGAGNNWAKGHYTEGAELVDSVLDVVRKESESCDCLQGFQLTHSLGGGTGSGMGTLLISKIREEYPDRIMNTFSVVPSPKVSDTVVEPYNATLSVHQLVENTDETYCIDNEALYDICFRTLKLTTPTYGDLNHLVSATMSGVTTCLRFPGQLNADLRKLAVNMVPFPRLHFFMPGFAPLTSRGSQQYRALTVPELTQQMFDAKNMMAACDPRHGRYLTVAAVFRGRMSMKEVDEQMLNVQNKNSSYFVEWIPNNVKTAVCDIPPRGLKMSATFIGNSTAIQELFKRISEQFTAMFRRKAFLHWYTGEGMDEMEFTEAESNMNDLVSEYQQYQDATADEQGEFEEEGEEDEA
How it was run: (§3)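 Scintillation proximity assay: 0.08 μM [3H]colchicine incubated with biotinylated porcine tubulin (0.5 μg) and test compound for 2 h at 37 °C in 80 mM PIPES pH 6.8, 1 mM EGTA, 10% glycerol, 1 mM MgCl2, 1 mM GTP. Streptavidin SPA beads then added, and bound radioactivity counted by scintillation counter.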

Tubulin = Tubulin (Sus scrofa, UniProt P02554+P02550); test: Inhibition of porcine brain tubulin polymerization preincubated for 30 mins and measured every 2 mins for 60 mins by spectrophotometric analysis
Tubulin (Sus scrofa) [9] = target: T1, Tubulin (Sus scrofa); test: Inhibition of [3H]-colchicine binding to biotinylated porcine tubulin at 5 uM after 2 hrs by SPA relative to control; type: protein assay; how it was run: as §3
[10] = Drug resistance index, ratio of IC50 for ADR-resistant human Bel7402/ADR cells to IC50 for human Bel7402 cells; type: functional; how it was run: as §2
[11] = Antiproliferative activity against human ADR-resistant Bel7402/ADR cells after 72 hrs by MTT assay; type: functional; conditions: Bel-7402, 72 h; how it was run: as §1
Bel-7402 = test: Antiproliferative activity against human Bel7402 cells after 72 hrs by MTT assay; type: functional, cell-based; conditions: Bel-7402, 72 h; how it was run: as §1
K562/VCR = test: Antiproliferative activity against human VCR-resistant K562/VCR cells after 72 hrs by MTT assay; type: functional, cell-based; how it was run: as §1
[12] = Drug resistance index, ratio of IC50 for VCR-resistant human K562/VCR cells to IC50 for human K562 cells; type: functional

## C=C(c1cc(C)nc2ccccc12)c1cccc2c1ccn2C
K562
  pIC50: < 6.00

## COc1ccc2c(ccn2-c2cc(C)nc3ccccc23)c1N
K562
  pIC50: 7.10

## Cc1cc(C(C)c2cccc3c2ccn3C)c2ccccc2n1 (centres undefined)
K562
  pIC50: < 6.00

## COc1ccc(/C=C\c2cc(OC)c(OC)c(OC)c2)cc1OP(=O)([O-])[O-].[Na+].[Na+] [FOSBRETABULIN DISODIUM]
H22 (Mus musculus) [1]
  Activity: 62.7%

## CC(=O)O[C@H]1C(=O)[C@@]2(C)[C@H]([C@H](OC(=O)c3ccccc3)[C@]3(O)C[C@H](OC(=O)[C@H](O)[C@@H](NC(=O)c4ccccc4)c4ccccc4)C(C)=C1C3(C)C)[C@]1(OC(C)=O)CO[C@@H]1C[C@@H]2O [PACLITAXEL]
[2]
  Activity: Toxic
A549
  pIC50: 7.74
[3]
  Ratio IC50: 92.5
[4]
  Ratio IC50: 101.6
H22 (Mus musculus) [5]
  Activity: 72.7%
HCT-8
  pIC50: 7.55
A549/TR
  pIC50: 5.74
[6]
  pIC50: 5.59

## C=C(c1ccc2c(ccn2C(=O)OC(C)(C)C)c1)c1cc(C)nc2ccccc12
K562
  pIC50: < 6.00

## C=C(c1cc(C)nc2ccccc12)c1cccc2[nH]ccc12
K562
  pIC50: < 6.00

## C=C(c1ccc2c(ccn2C)c1)c1cc(N(C)C)nc2ccccc12
K562
  pIC50: 6.77

## COc1ccc2c(ccn2C(=O)c2cc(C)nc3ccccc23)c1N
K562
  pIC50: 6.54

## C=C(c1ccc2c(ccn2C)c1)c1cc(OC)nc2ccccc12
L02
  pIC50: 6.71
K562
  pIC50: 7.34
KB
  pIC50: 7.08
HCT-8
  pIC50: 6.99
HepG2
  pIC50: 7.28
MDA-MB-231
  pIC50: 6.95
H22 (Mus musculus) [7]
  pIC50: 6.98

## C=C(c1cc(C)nc2ccccc12)c1c[nH]c2cc(OC)ccc12
K562
  pIC50: < 6.00

## C=C(c1ccc2c(ccn2C)c1)c1ccnc2ccccc12
K562
  pIC50: 7.05

## COc1ccc2c(ccn2C(=O)c2cc(C)nc3ccccc23)c1
K562
  pIC50: < 6.00

## COc1ccc2c(ccn2-c2cc(C)nc3ccccc23)c1
K562
  pIC50: < 6.00

## C=C(c1ccc2c(ccn2C)c1)c1cc(C)nc2ccccc12
Tubulin (Sus scrofa) [8]
  inhibition: 78.4%
Tubulin
  IC50: 2540 nM
Tubulin (Sus scrofa) [9]
  inhibition: 89.4%

## C=C(c1ccc2c(ccn2CC)c1)c1cc(C)nc2ccccc12
K562
  pIC50: 7.51

## COc1cccc2c1C(=O)c1c(O)c3c(c(O)c1C2=O)C[C@@](O)(C(=O)CO)C[C@@H]3O[C@H]1C[C@H](N)[C@H](O)[C@H](C)O1.Cl [DOXORUBICIN HYDROCHLORIDE]
[10]
  Ratio IC50: 6.3
[11]
  pIC50: 5.76
Bel-7402
  pIC50: 6.56

## C=C(c1ccc2c(ccn2C)c1)c1cc(C=O)nc2ccccc12
K562
  pIC50: 7.03

## COc1ccc2c(C(C)c3cc(C)nc4ccccc34)c[nH]c2c1 (centres undefined)
K562
  pIC50: < 6.00

## C=C(c1ccc2c(ccn2C)c1)c1cc(CO)nc2ccccc12
K562
  pIC50: 6.91

## CC[C@]1(O)C[C@H]2CN(CCc3c([nH]c4ccccc34)[C@@](C(=O)OC)(c3cc4c(cc3OC)N(C=O)[C@H]3[C@@](O)(C(=O)OC)[C@H](OC(C)=O)[C@]5(CC)C=CCN6CC[C@]43[C@@H]65)C2)C1 [VINCRISTINE]
K562
  pIC50: 7.68
K562/VCR
  pIC50: 5.30
[12]
  Ratio IC50: 241

## C=C(c1ccc2c(ccn2C(C)=O)c1)c1cc(C)nc2ccccc12
K562
  pIC50: 6.75

## COc1ccc(/C=C\c2cc(OC)c(OC)c(OC)c2)cc1O [COMBRETASTATIN A4]
L02
  pIC50: 7.34
H22 (Mus musculus) [1]
  Activity: 51%
K562
  pIC50: 8.15
A549
  pIC50: 8.05
HCT-8
  pIC50: 7.96
K562/VCR
  pIC50: 7.24
A549/TR
  pIC50: 6.76
HepG2
  pIC50: 8.05
[11]
  pIC50: 7.24
MDA-MB-231
  pIC50: 7.96
Bel-7402
  pIC50: 7.96
H22 (Mus musculus) [7]
  pIC50: 8.00
[6]
  pIC50: 7.06

## C=C(c1ccc2c(ccn2C)c1)c1cc(C(N)=O)nc2ccccc12
K562
  pIC50: 6.55

## C=C(c1cc(C)nc2ccccc12)c1cn(C)c2cc(OC)ccc12
K562
  pIC50: 6.97

## C=C(c1ccc2c(ccn2C)c1)c1cc(C(F)(F)F)nc2ccccc12
K562
  pIC50: 6.35

## Cc1cc(C(C)c2ccc3c(ccn3C)c2)c2ccccc2n1 (centres undefined)
L02
  pIC50: 6.67
K562
  pIC50: 7.43
KB
  pIC50: 6.96
HCT-8
  pIC50: 7.02
HepG2
  pIC50: 7.00
MDA-MB-231
  pIC50: 6.99
H22 (Mus musculus) [7]
  pIC50: 6.92

## C=C(c1ccc2c(ccn2CF)c1)c1cc(C)nc2ccccc12
K562
  pIC50: 6.82

## C=C(c1ccc2c(ccn2C)c1)c1cc(NC)nc2ccccc12
L02
  pIC50: 7.07
K562
  pIC50: 8.30
KB
  pIC50: 8.10
HCT-8
  pIC50: 8.00
HepG2
  pIC50: 7.70
MDA-MB-231
  pIC50: 7.57
H22 (Mus musculus) [7]
  pIC50: 7.60

## C=C(c1ccc2[nH]ccc2c1)c1cc(C)nc2ccccc12
L02
  pIC50: 6.06
K562
  pIC50: 6.92
KB
  pIC50: 6.43
HCT-8
  pIC50: 6.39
HepG2
  pIC50: 6.42
MDA-MB-231
  pIC50: 6.69
H22 (Mus musculus) [7]
  pIC50: 6.74
